Test results: ChEMBL document CHEMBL3621123, “Discovery and Optimization of a Series of Pyrimidine-Based Phosphodiesterase 10A (PDE10A) Inhibitors through Fragment Screening, Structure-Based Design, and Parallel Synthesis” (J Med Chem, 2015)
The source made the active and inactive calls. No cut-off for these calls is given here.

Legend:
[1] = target: cAMP and cAMP-inhibited cGMP 3',5'-cyclic phosphodiesterase 10A (Homo sapiens, UniProt Q9Y233); assay: Inhibition of human PDE10A2 transfected in AD293 cells by IMAP FP assay; type: cell-based
How it was run: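 Ki values are the mean of at least two determinations, each from a 10-point dose–response curve.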

Homo sapiens [2] = species: Homo sapiens; assay: Selectivity ratio of Ki for human PDE8A1 to Ki for human PDE10A2
How it was run: (§1)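 The ratio is PDEx Ki divided by PDE10A Ki. Each Ki is the mean of at least two determinations, each from a 10-point dose–response curve.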

Homo sapiens [3] = species: Homo sapiens; assay: Selectivity ratio of Ki for human PDE5A1 to Ki for human PDE10A2; how it was run: as §1
Homo sapiens [4] = species: Homo sapiens; assay: Selectivity ratio of Ki for human PDE4A1A to Ki for human PDE10A2; how it was run: as §1
Homo sapiens [5] = species: Homo sapiens; assay: Selectivity ratio of Ki for human PDE1A to Ki for human PDE10A2; how it was run: as §1
Homo sapiens [6] = species: Homo sapiens; assay: Selectivity ratio of Ki for human PDE11A4 to Ki for human PDE10A2; how it was run: as §1
Homo sapiens [7] = species: Homo sapiens; assay: Selectivity ratio of Ki for human PDE7A to Ki for human PDE10A2; how it was run: as §1
[8] = Selectivity ratio of Ki for rhesus monkey PDE2A3 to Ki for human PDE10A2; how it was run: as §1
Homo sapiens [9] = species: Homo sapiens; assay: Selectivity ratio of Ki for human PDE9A2 to Ki for human PDE10A2; how it was run: as §1
Homo sapiens [10] = species: Homo sapiens; assay: Selectivity ratio of Ki for human PDE3A to Ki for human PDE10A2; how it was run: as §1
[11] = Plasma concentration in Wistar Hannover rat at 5 mg/kg, ip measured after 3.5 hrs; type: ADME, organism-based
How it was run: (§2)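 Plasma was sampled 3.5 h after a single ip dose, during the MK-801 hyperlocomotion study. Each value is the mean of two or three measurements.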

[12] = Plasma concentration in Wistar Hannover rat at 1 mg/kg, ip measured after 3.5 hrs; type: ADME, organism-based; how it was run: as §2
[13] = Plasma concentration in Wistar Hannover rat at 3 mg/kg, ip measured after 3.5 hrs; type: ADME, organism-based; how it was run: as §2
Rattus norvegicus = assay: Suppression of MK-801-induced hyperlocomotion in Wistar Hannover rat at 1 to 5 mg/kg, ip administered 120 mins followed by MK-801 induction measured after 90 mins; type: functional, organism-based
How it was run: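 Rats received ip doses of 1, 3 or 5 mg/kg and were then challenged with MK-801. Psychostimulant-induced locomotor activity was the read-out.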

Sequence of cAMP and cAMP-inhibited cGMP 3',5'-cyclic phosphodiesterase 10A (Q9Y233 whole entry): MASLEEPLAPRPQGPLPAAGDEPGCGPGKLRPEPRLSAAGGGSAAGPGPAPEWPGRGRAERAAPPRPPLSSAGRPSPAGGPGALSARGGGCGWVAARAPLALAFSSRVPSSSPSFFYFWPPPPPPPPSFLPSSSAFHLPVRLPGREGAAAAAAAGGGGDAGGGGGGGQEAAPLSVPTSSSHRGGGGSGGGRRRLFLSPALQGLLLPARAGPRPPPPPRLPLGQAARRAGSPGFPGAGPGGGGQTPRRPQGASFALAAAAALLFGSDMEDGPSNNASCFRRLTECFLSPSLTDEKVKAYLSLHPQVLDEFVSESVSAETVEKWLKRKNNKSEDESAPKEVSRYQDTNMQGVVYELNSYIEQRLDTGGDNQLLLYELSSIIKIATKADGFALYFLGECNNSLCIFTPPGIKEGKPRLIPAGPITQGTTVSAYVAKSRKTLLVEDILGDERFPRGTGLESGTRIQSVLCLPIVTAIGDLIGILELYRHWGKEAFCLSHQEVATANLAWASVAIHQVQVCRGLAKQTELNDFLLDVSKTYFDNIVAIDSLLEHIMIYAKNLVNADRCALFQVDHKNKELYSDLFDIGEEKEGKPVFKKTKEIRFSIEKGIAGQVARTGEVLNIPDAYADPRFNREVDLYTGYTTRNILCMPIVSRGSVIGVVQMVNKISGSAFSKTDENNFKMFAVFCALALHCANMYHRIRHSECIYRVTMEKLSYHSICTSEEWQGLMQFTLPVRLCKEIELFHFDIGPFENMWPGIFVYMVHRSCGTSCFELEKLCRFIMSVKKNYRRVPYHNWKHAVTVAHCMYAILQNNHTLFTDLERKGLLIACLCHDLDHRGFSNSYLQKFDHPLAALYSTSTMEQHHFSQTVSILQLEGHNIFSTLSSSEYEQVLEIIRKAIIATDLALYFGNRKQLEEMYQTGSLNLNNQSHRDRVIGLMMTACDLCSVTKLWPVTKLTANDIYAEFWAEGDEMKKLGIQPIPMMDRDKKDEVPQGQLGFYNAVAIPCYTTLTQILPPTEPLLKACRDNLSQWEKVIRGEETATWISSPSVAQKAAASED

SMILES	Ki [1] [nM]	other results
Cc1c(Cl)nc(C2CC2)nc1NCc1ccccc1	1400	–
Cc1nc(C)c(CNc2nc(OCCc3ccccn3)nc(Cl)c2C)s1	2	–
Cc1c(N)nc(C2CC2)nc1Cl	2200	–
Cc1c(Cl)nc(C2CC2)nc1NC(C)C	3600	–
Cc1nc(C)c(CNc2nc(OCCc3ccccc3)nc(Cl)c2C)s1	9	–
COc1ncc(CNc2nc(C3CC3)nc(Cl)c2C)s1	10	–
Cc1ncsc1CNc1nc(C2CC2)nc(Cl)c1C	1600	–
Cc1c(Cl)nc(C2CC2)nc1Cl	8700	Ratio Ki (Homo sapiens [2]): 1; Ratio Ki (Homo sapiens [3]): 1; Ratio Ki (Homo sapiens [4]): 1; Ratio Ki (Homo sapiens [5]): 1; Ratio Ki (Homo sapiens [6]): 1; Ratio Ki (Homo sapiens [7]): 1; Ratio Ki [8]: 1; Ratio Ki (Homo sapiens [9]): 1; Ratio Ki (Homo sapiens [10]): 1
Cc1c(Cl)nc(C2CC2)nc1NCc1cncs1	1000	–
Cc1csc(CNc2nc(C3CC3)nc(Cl)c2C)n1	6800	–
COc1nc(Cl)c(C)c(NCc2sc(C)nc2C)n1	8.5	–
Cc1cc(CNc2nc(C3CC3)nc(Cl)c2C)on1	38	–
Cc1c(Cl)nc(C2CC2)nc1NC(C)c1ccncc1 (racemic)	890	–
Cc1nc(C)c(CNc2nc(OCCC3CCCCC3)nc(Cl)c2C)s1	400	–
Cc1cc(CN(C)c2nc(C3CC3)nc(Cl)c2C)on1	540	–
Cc1c(Cl)nc(C2CC2)nc1NCc1cnn(C)c1	37	–
Cc1nc(C)c(CNc2nc(OCCC3CCCCN3)nc(Cl)c2C)s1 (centres undefined)	590	–
Cc1c(Cl)nc(C2CC2)nc1NC1CCCC1	2800	–
Cc1ccc(CNc2nc(C3CC3)nc(Cl)c2C)cn1	130	–
Cc1nc(C)c(CNc2nc(OCCCc3cnc4ccccc4n3)nc(Cl)c2C)s1	0.37	–
Cc1c(Cl)nc(C2CC2)nc1N(C)Cc1cnn(C)c1	220	–
Cc1c(Cl)nc(C2CC2)nc1NCc1ccon1	810	–
Cc1ncc(CNc2nc(C3CC3)nc(Cl)c2C)s1	26	–
Cc1c(Cl)nc(C2CC2)nc1N1CCNCC1	4600	–

More lines, in order of falling Ki [1], values ahead:

Ki [1] [nM]	SMILES	other results
5300	Cc1c(Cl)nc(C2CC2)nc1N1CCCC1	–
2100	Cc1c(Cl)nc(C2CC2)nc1N1CCCCC1	–
1500	Cc1c(Cl)nc(C2CC2)nc1NCCc1cnn(C)c1	–
1300	Cc1nc2c(s1)CN(c1nc(C3CC3)nc(Cl)c1C)CC2	–
1200	CCNc1nc(C2CC2)nc(Cl)c1C	–
1000	Cc1c(Cl)nc(C2CC2)nc1NCc1cccnc1	–
880	CCCNc1nc(C2CC2)nc(Cl)c1C	Ratio Ki (Homo sapiens [2]): 25; Ratio Ki (Homo sapiens [3]): 1; Ratio Ki (Homo sapiens [4]): 1; Ratio Ki (Homo sapiens [5]): 25; Ratio Ki (Homo sapiens [6]): 25; Ratio Ki (Homo sapiens [7]): 25; Ratio Ki [8]: 100; Ratio Ki (Homo sapiens [9]): 25; Ratio Ki (Homo sapiens [10]): 25
680	Cc1c(Cl)nc(C2CC2)nc1NCc1ccoc1	–
200	Cc1c(Cl)nc(C2CC2)nc1NCc1ccncc1	–
180	C=C(F)CNc1nc(C2CC2)nc(Cl)c1C	–
51	Cc1cc(CNc2nc(C3CC3)nc(Cl)c2C)no1	–
18	Cc1nc(CNc2nc(C3CC3)nc(Cl)c2C)cs1	–
12	Cc1nc(C)c(CNc2nc(OCCO)nc(Cl)c2C)s1	–
5.1	CCCOc1nc(Cl)c(C)c(NCc2sc(C)nc2C)n1	–
4.8	Cc1nc(C)c(CNc2nc(C3CC3)nc(Cl)c2C)s1	Ratio Ki (Homo sapiens [2]): > 1000; Ratio Ki (Homo sapiens [3]): 100; Ratio Ki (Homo sapiens [4]): 100; Ratio Ki (Homo sapiens [5]): > 1000; Ratio Ki (Homo sapiens [6]): 25; Ratio Ki (Homo sapiens [7]): > 1000; Ratio Ki [8]: > 1000; Ratio Ki (Homo sapiens [9]): > 1000; Ratio Ki (Homo sapiens [10]): > 1000
0.11	Cc1nc(C)c(CNc2nc(OCCCc3ccc4cccnc4n3)nc(Cl)c2C)s1	–
0.055	Cc1nc(C)c(CNc2nc(OCCCc3nc4ccccc4s3)nc(Cl)c2C)s1	–
0.047	Cc1nc(C)c(CNc2nc(OCCCc3cn4ccccc4n3)nc(Cl)c2C)s1	–
0.02	Cc1nc(C)c(CNc2nc(OCCCc3nc4ccccc4[nH]3)nc(Cl)c2C)s1	–
0.0082	Cc1nc(C)c(CNc2nc(OCCCc3ccc4ccccc4n3)nc(Cl)c2C)s1	Ratio Ki (Homo sapiens [2]): > 1000; Ratio Ki (Homo sapiens [3]): > 1000; Ratio Ki (Homo sapiens [4]): > 1000; Ratio Ki (Homo sapiens [5]): > 1000; Ratio Ki (Homo sapiens [6]): > 1000; Ratio Ki (Homo sapiens [7]): > 1000; concentration at 3.5 h [11]: 110 nM; concentration at 3.5 h [12]: 17 nM; concentration at 3.5 h [13]: 83 nM; Ratio Ki [8]: > 1000; Activity (Rattus norvegicus): Active; Ratio Ki (Homo sapiens [9]): > 1000; Ratio Ki (Homo sapiens [10]): > 1000
